From PubChem
Only some compounds are listed: those with a hit (about 4.6% of all), similar ones and a draw of the others.
NALP3 yeast inh = NALP3 inhibition in yeast. Yeast reconstituted NLRP3/ASC/caspase-1, beta-gal luminescence, 24 h. inhibition, % at 10 µM. actives 0.39% (n = 330,000);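 active = inhibition of 50% or more; inactive = inhibition below 50%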
Arrestin-AP2 inh = inhibitors of human beta-arrestin and AP2 interaction; FITC-arrestin peptide / GST-AP2 beads, flow cytometry; AP2 beta2 appendage carries R879A mutation; inhibition, % at 10 µM; actives 0.31% (n = 340,000); AID 504490;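 active = inhibition above a set limit, near 3 SD of compounds lacking own fluorescence, cut at about 54% in these data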
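test system = AP2 appendage R879A on GSH beads | buffer or medium = PBS plus Tween 20 (0.05%) and BSA (0.1%) | incubation = 12 min plus 1 h, RT | detection = bead flow cytometry, FITC channel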
PolyA inh = blocks polyadenylation in yeast reporter cells | activity score, % at 12 µM | AID 1875 | S. cerevisiae SKY197-pL101 polyadenylation reporter, beta-gal luminescence; efflux-impaired pdr1/pdr3 knockout yeast; score 100 = 6 SD above DMSO | actives 0.02% (n = 300,000);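 active = lowest replicate activity score at least 50, where 100 means six control SD above control mean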;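 also: yeast exposed to compound for 9 h at 30 °C; higher score means more reporter readthrough which indicates perturbed polyadenylation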
NALP1 yeast inh = blocks the NALP1 inflammasome reconstituted in yeast. actives 0.61% (n = 280,000). S. cerevisiae NALP1/ASC/caspase-1 growth, X-gal OD620, 72 h. inhibition, % at 10 µM. AID 2071; in the data active = inhibition mostly above about 24%, no sharp cut-off; inactive = mostly below about 32%
Pemphigus Ab inh = human desmoglein-3 autoantibody binding inhibition; P32926; DSG3-coupled beads, scFv-anti-DSG3-GFP binding, flow cytometry; stronger effect = lower value; binding (percent of control), % at 10 µM; actives 0.48% (n = 310,000); AID 588358;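 active = binding more than 3 SD below its plate's average and above zero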;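 also: hits lower antibody fragment binding to DSG3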
Target sequence (P32926 whole entry, looked up, the tested form may be a part): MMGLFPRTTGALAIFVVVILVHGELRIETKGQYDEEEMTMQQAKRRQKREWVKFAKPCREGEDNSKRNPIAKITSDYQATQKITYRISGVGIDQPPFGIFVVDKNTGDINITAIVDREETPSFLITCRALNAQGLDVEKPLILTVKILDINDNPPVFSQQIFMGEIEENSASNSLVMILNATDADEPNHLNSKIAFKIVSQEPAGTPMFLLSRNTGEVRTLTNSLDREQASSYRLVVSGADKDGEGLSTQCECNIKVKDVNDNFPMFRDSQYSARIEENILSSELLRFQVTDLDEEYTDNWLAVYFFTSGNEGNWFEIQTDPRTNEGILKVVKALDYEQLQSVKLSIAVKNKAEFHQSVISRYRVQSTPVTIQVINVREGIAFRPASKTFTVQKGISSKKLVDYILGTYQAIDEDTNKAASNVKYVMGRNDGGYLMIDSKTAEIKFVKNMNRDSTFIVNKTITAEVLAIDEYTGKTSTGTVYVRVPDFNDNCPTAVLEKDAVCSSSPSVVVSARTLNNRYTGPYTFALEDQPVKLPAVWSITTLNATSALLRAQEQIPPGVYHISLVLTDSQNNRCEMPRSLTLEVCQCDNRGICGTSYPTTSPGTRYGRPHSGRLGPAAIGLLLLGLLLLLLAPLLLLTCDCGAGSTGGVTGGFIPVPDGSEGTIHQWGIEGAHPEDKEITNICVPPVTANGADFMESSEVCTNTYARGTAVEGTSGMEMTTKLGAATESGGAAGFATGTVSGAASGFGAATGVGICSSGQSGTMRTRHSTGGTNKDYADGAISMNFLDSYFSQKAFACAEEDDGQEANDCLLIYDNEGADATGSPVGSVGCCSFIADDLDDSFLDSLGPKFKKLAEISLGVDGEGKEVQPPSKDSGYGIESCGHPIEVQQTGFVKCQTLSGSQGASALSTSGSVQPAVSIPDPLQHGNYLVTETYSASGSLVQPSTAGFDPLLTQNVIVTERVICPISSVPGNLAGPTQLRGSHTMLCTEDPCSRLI
ALR H2O2 inh = blocks human ALR sulfhydryl oxidase activity | P55789 | purified ALR, DTT oxidation, H2O2 HRP-luminol luminescence | inhibition, % (test concentration not listed) | actives 3.8% (n = 290,000);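 active = mean replicate inhibition above about 79%, with every replicate also reaching it, limit read from the data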
A number is an active result.

Screening Cc1cccc(C)c1NC(=O)c1nc(S(=O)(=O)Cc2ccccc2)ncc1Cl returned NALP3 yeast inh inactive, Arrestin-AP2 inh inactive, PolyA inh inactive, NALP1 yeast inh inactive, Pemphigus Ab inh inactive and ALR H2O2 inh 97.
Screening Clc1cccc(N/N=C/c2ccc(N3CCOCC3)cc2)c1 returned NALP3 yeast inh inactive, Arrestin-AP2 inh inactive, PolyA inh inactive, NALP1 yeast inh inactive, Pemphigus Ab inh inactive and ALR H2O2 inh inactive.
`O=C(O)CN1C(=O)/C(=C\c2cccc(OCc3ccccc3)c2)SC1=S` gave NALP3 yeast inh inactive, Arrestin-AP2 inh inactive, PolyA inh inactive, NALP1 yeast inh inactive, Pemphigus Ab inh inactive and ALR H2O2 inh 83.
`Cc1ccc([C@H]2C[C@@H](n3cc(COC(=O)c4ccccc4)nn3)[C@H](O)CN2C(=O)C2CCCCC2)cc1` gave Pemphigus Ab inh inactive.
COc1cc(/C=C2/C(=O)NN(c3ccc(C)c(Cl)c3)C2=O)cc([N+](=O)[O-])c1O was read as NALP3 yeast inh inactive, Arrestin-AP2 inh inactive, PolyA inh inactive, NALP1 yeast inh inactive, Pemphigus Ab inh inactive and ALR H2O2 inh 99.
For O=C(CSc1ncn[nH]1)NCc1ccccc1 the results were NALP3 yeast inh inactive, Arrestin-AP2 inh inactive, PolyA inh inactive, NALP1 yeast inh 27.5, Pemphigus Ab inh inactive and ALR H2O2 inh inactive.
`O=C(CSc1ccc(F)cc1)Nc1ccc2c(c1)C(=O)NC2=O` gave NALP3 yeast inh inactive, Arrestin-AP2 inh inactive, PolyA inh inactive, NALP1 yeast inh inactive, Pemphigus Ab inh inactive and ALR H2O2 inh inactive.
`O=C(NNc1nc2ccccc2s1)c1ccccc1F` gave NALP3 yeast inh inactive, Arrestin-AP2 inh inactive, PolyA inh inactive, NALP1 yeast inh inactive, Pemphigus Ab inh inactive and ALR H2O2 inh 97.0.
Screening COc1ccc(CN2C[C@H](Cc3ccccc3)[C@@H](CC(=O)Nc3ccccc3)C2=O)cc1 returned NALP3 yeast inh inactive, Arrestin-AP2 inh inactive, PolyA inh inactive, NALP1 yeast inh inactive, Pemphigus Ab inh inactive and ALR H2O2 inh inactive.
For COc1ccc(C2NC(=O)C(C#N)=C(S)N2c2ccc(C)cc2)cc1OC (stereo not given) the results were NALP3 yeast inh inactive, Arrestin-AP2 inh inactive, PolyA inh inactive, NALP1 yeast inh inactive, Pemphigus Ab inh inactive and ALR H2O2 inh inactive.
Screening CCCCN1C(=O)c2ccc(C(=O)NC3(C)CCS(=O)(=O)C3)cc2C1=O (stereo not given) returned NALP3 yeast inh inactive, Arrestin-AP2 inh inactive, Pemphigus Ab inh inactive and ALR H2O2 inh inactive.
`Cc1ccc(-c2nc(CSc3nc4ccccc4c(=O)n3C)cs2)cc1` gave NALP3 yeast inh inactive, Arrestin-AP2 inh inactive, PolyA inh inactive, NALP1 yeast inh inactive, Pemphigus Ab inh inactive and ALR H2O2 inh 98.
Nc1ccc(C(=O)Nc2nc3ccccc3s2)cc1 was read as NALP3 yeast inh inactive, Arrestin-AP2 inh inactive, PolyA inh inactive, NALP1 yeast inh inactive, Pemphigus Ab inh inactive and ALR H2O2 inh 94.3.
Cc1ccccc1-c1n[nH]nc1C1=CC(=O)C[C@H](c2ccc(F)cc2)C1 was read as Pemphigus Ab inh inactive.
For COc1ccc(-c2noc(COC(=O)c3ccco3)n2)cc1OC the results were NALP3 yeast inh inactive, Arrestin-AP2 inh inactive and Pemphigus Ab inh inactive.
`CCC1CCC(C(=O)NC(C(=O)NCCN2CCOCC2)C(C)C)CC1` (stereo not given) gave NALP3 yeast inh inactive, Arrestin-AP2 inh inactive, PolyA inh inactive, NALP1 yeast inh inactive and ALR H2O2 inh inactive.
For Cc1ccc(C)c(NC(=O)CSc2n[nH]c(-c3ccncc3)n2)c1 the results were NALP3 yeast inh inactive, Arrestin-AP2 inh inactive, PolyA inh inactive, NALP1 yeast inh inactive, Pemphigus Ab inh inactive and ALR H2O2 inh inactive.
For COc1ccccc1NC(=O)CN1C(=O)NC2(CCCc3ccccc32)C1=O (stereo not given) the results were NALP3 yeast inh inactive, Arrestin-AP2 inh inactive and Pemphigus Ab inh inactive.
CCOC(=O)c1ccc(S(=O)(=O)N2CCC(C(=O)NCC3CCCCC3)CC2)cc1 was read as NALP3 yeast inh inactive, Arrestin-AP2 inh inactive, Pemphigus Ab inh inactive and ALR H2O2 inh inactive.
For O=C(Nc1ccccc1N1CCCC1)C1CCN(C(=O)c2ccc(Cl)cc2)CC1 the results were NALP3 yeast inh inactive, Arrestin-AP2 inh inactive, PolyA inh inactive, Pemphigus Ab inh inactive and ALR H2O2 inh inactive.
O=[N+]([O-])c1cc(S(=O)(=O)C(F)(F)F)ccc1Sc1nc2ccccc2s1 was read as NALP3 yeast inh inactive, Arrestin-AP2 inh inactive, PolyA inh inactive, NALP1 yeast inh inactive, Pemphigus Ab inh inactive and ALR H2O2 inh 98.4.
O=C(NCCc1ccccc1)C1CCCN(S(=O)(=O)c2cnc[nH]2)C1 (stereo not given) was read as NALP3 yeast inh inactive, Arrestin-AP2 inh inactive, PolyA inh inactive, NALP1 yeast inh inactive, Pemphigus Ab inh inactive and ALR H2O2 inh 87.
Screening COc1ccc(C(O)c2cnc(C)n2Cc2ccccc2)cc1 (stereo not given) returned Pemphigus Ab inh inactive.
Screening CC1CCC(NC(=O)CN2CCN(S(=O)(=O)c3ccc(Br)s3)CC2)CC1 (stereo not given) returned Pemphigus Ab inh inactive.
CC(=O)Nc1ccc(NC2CCCCC2NS(=O)(=O)c2ccc(Cl)cc2)cc1 (stereo not given) was read as NALP3 yeast inh inactive, Arrestin-AP2 inh inactive, PolyA inh inactive, NALP1 yeast inh inactive, Pemphigus Ab inh inactive and ALR H2O2 inh 99.
Screening Cc1ccc(C(=O)Nc2ccccc2N2CCCC2)cc1 returned NALP3 yeast inh inactive, Arrestin-AP2 inh inactive, PolyA inh inactive, NALP1 yeast inh inactive, Pemphigus Ab inh inactive and ALR H2O2 inh 98.5.
`CCc1ccc(NC(=O)COC(=O)CCc2nc3cc(S(=O)(=O)N(CC)CC)ccc3n2C)cc1` gave NALP3 yeast inh inactive, Arrestin-AP2 inh inactive, PolyA inh inactive, NALP1 yeast inh inactive, Pemphigus Ab inh inactive and ALR H2O2 inh 99.
CCn1c(CC(=O)Nc2ccccc2F)nnc1SCC(=O)NC1CCCCC1 was read as NALP3 yeast inh inactive, Arrestin-AP2 inh inactive, PolyA inh inactive, NALP1 yeast inh inactive and Pemphigus Ab inh inactive.
Cc1ccc(C2=N/C(=C/N3CCOCC3)C(=O)O2)cc1 was read as NALP3 yeast inh inactive, Arrestin-AP2 inh inactive, PolyA inh inactive, NALP1 yeast inh inactive, Pemphigus Ab inh inactive and ALR H2O2 inh inactive.
`CN(CC(=O)Nc1ccc(F)cc1)CC(=O)N1CCCC1` gave NALP3 yeast inh inactive, Arrestin-AP2 inh inactive, Pemphigus Ab inh inactive and ALR H2O2 inh inactive.
`COc1ccc(S(=O)(=O)Nc2cc(Sc3ncn[nH]3)c(O)cc2C)cc1` gave NALP3 yeast inh inactive and ALR H2O2 inh 98.
